Screening results from PubChem BioAssay.
Rows were chosen to be rich in hits. Some 1.4% of all compounds tested hit in one or more screens of this group.
Vif imaging: inhibitors of HIV Vif | AID 602346 | 340,000 tested, 0.35% active | inhibition, % at 7.49 µM | HEK293T cells, Vif self-association by quenched fluorescence, imaging, 24 h; in the data active means inhibition above about 50%, passing the limit was not always enough; inconclusive means no clear call, values can overlap the other calls; inactive means below about 31%
Myeloid diff 2: promotes myeloid progenitor differentiation; 360,000 tested, 1% active; AID 624256; calls only at 10 µM; ER-HoxA9 myeloid progenitors, lysozyme-GFP differentiation, flow cytometry;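 active means normalized GFP-positive differentiation at or above the plate's own cutoff, the solvent-only control mean plus 3 SD; inconclusive means no clear call, values can overlap the other calls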;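 further: cells exposed to compound for four days before flow analysis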
Casp6 inh: caspase-6 (human) enzyme inhibition; P55212; purified caspase-6, Z-VEID-R110 cleavage fluorescence; inhibition, % at 12.5 µM; 350,000 tested, 0.53% active; AID 686996;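 active means mean inhibition across replicates at least about 35%, with every replicate also reaching that limit, limit read from the data; inconclusive means only one of the two criteria met; inactive means neither criterion met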
Target sequence (P55212 24-179 limits assumed): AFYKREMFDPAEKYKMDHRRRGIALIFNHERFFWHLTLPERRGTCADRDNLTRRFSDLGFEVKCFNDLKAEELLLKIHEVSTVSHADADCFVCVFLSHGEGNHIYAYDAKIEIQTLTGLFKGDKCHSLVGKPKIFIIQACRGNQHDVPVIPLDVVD
Target sequence (P55212 194-293 limits assumed): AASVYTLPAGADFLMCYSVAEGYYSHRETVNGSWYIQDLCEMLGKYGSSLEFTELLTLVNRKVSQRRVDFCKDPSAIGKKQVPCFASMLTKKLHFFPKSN
T cell HTS: modulates CD8 T cell binding to vesicles. 2C CD8+ T cell-vesicle binding, flow cytometry; hits give low values. response (vesicle binding), % at 7 µM. 330,000 tested, 0.068% active;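 active means response, share of CD8 T cells binding vesicles, and their 90th percentile fluorescence all below set limits, cut at about 80% in these data, passing the limit was not always enough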;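 further: values below 100% mean blocked vesicle binding to the CD8+ T cells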
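System: murine 2C transgenic CD8+ T lymphocytes; also added: QL9-loaded Drosophila micro-vesicles; times: binding 1.5 h at 37 °C; measured by: flow cytometry, PE anti-B7-1 (FL2) versus Alexa647 anti-CD8 (FL8), PFA-fixed; control set: Peptide-free naked vesicles (low) and QL9 vesicles with 0.7% DMSO vehicle (high)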
Each line names hits and unclear results; the compound was inactive in the other large screens.

O=C(NCc1cccc(F)c1)c1cccc2c1C(=O)c1ccc(N3CCCC3)cc1S2(=O)=O	none
CC(=O)OCC1=C(C(=O)O)N2C(=O)C(NC(=O)c3ccc(COc4c(C)cccc4Cl)o3)C2SC1 (configuration not stated)	Casp6 inh 40.5
CCCN1[C@@H]2c3ccc(-c4cccc(C(=O)N(C)C)c4)c(=O)n3C[C@@H]2[C@@H](CO)[C@@H]1C(=O)OC	none (no result: Vif imaging, Myeloid diff 2, T cell HTS)
CC(C)NC(=O)C1C(c2ccccc2)=Nc2ccccc2N1C(=O)c1ccc(C(F)(F)F)cc1 (configuration not stated)	none (no result: Vif imaging, T cell HTS)
CC(/C=C1\SC(=S)N(CCC(=O)Nc2ccccc2O)C1=O)=C\c1ccccc1	none
CCOc1ccc(NC(=O)CN(C)C(=O)c2cc(-c3ccncc3)nc3ccccc23)cc1OCC	none
COc1cc(-c2ccc(N3C(c4ccsc4)=Cc4ccccc4C3CC(C)=O)cc2)cc(OC)c1OC (configuration not stated)	none (no result: Vif imaging, T cell HTS)
Cc1c(NC(=S)NC(NC(=O)CC(C)C)C(Cl)(Cl)Cl)c(=O)n(-c2ccccc2)n1C (configuration not stated)	none (no result: Casp6 inh)
CCCCCc1cc(=O)oc2c(C(CCN3CCCCC3)c3ccc4c(c3)OCO4)c(OC)cc(OC)c12 (configuration not stated)	Myeloid diff 2 active
Cc1c(C(=O)N2CCCC2)oc2ccc(Br)cc12	Casp6 inh 39
O=c1c2ccc([N+](=O)[O-])cc2ncn1CCOc1ccccc1	Myeloid diff 2 active
Cn1cc(CN2CCc3c([nH]c4ccccc34)C2C(C)(C)C)cn1 (configuration not stated)	Vif imaging 86
CC(C)Cn1c2nc3ccccc3nc2c2c(=O)n(CCN3CCOCC3)cnc21	Myeloid diff 2 active (no result: Casp6 inh)
Cc1nnc(NC(=O)C2COc3ccccc3O2)s1 (configuration not stated)	none (no result: Casp6 inh)
COc1ccc(S(=O)(=O)N(C)C[C@H]2OCCCC[C@H](C)Oc3ccc(NC(=O)c4ccccc4)cc3C(=O)N([C@H](C)CO)C[C@H]2C)cc1	none (no result: Vif imaging, Myeloid diff 2, T cell HTS)
O=C(Nc1ccc2nc(-c3cccs3)[nH]c2c1)c1ccco1	Myeloid diff 2 active (no result: Vif imaging, Casp6 inh)
C=CCn1c(=NC(=O)c2ccc(S(=O)(=O)N3CCCc4ccccc43)cc2)sc2cc(S(N)(=O)=O)ccc21	none (no result: Casp6 inh)
c1ccc2c(c1)Cn1nc(Cc3nc4c(s3)CCCC4)nc1-2	none (no result: Casp6 inh)
CCCCN1C(=O)Cc2c1nc(N)c1c(N)nc(N(CCC)CCC)c(C#N)c21	Myeloid diff 2 active (no result: Vif imaging, Casp6 inh)
CO[C@H]1CN(C)C(=O)c2ccc(NC(=O)CC(F)(F)F)cc2OC[C@H](C)N(C(C)=O)C[C@@H]1C	none (no result: Vif imaging, Myeloid diff 2, T cell HTS)
C/C=C/c1ccc([C@@H]2[C@@H](CO)N(C(=O)C3CCC3)C23CN(S(=O)(=O)CC)C3)cc1	none (no result: Vif imaging, Myeloid diff 2, T cell HTS)
O=C(NCc1ccc(OC(F)(F)F)cc1)c1cccc2c1C(=O)c1ccc(N3CCC(Cc4ccccc4)CC3)cc1S2(=O)=O	Myeloid diff 2 active (no result: Vif imaging)
CC(C)NC(=O)Nc1ccc2c(c1)C(=O)N([C@H](C)CO)C[C@@H](C)[C@H](CN(C)Cc1ccncc1)OCCCC[C@@H](C)O2	none (no result: Vif imaging, Myeloid diff 2, T cell HTS)
O=C(C[C@@H]1C[C@H]2c3cc(NC(=O)NC4CCCCC4)ccc3O[C@H]2[C@@H](CO)O1)NCc1ccccn1	none (no result: Vif imaging, Myeloid diff 2, T cell HTS)
CN1CCC[C@H]1CCNc1ccc2c(=O)c3ccccc3n(C)c2c1	Myeloid diff 2 active (no result: Vif imaging, T cell HTS)
Cc1ccc(C(=O)NNC(=O)CSc2nnc3c(n2)[nH]c2ccc(C)cc23)cc1	none (no result: Myeloid diff 2, Casp6 inh)
COc1ccc(CCNC(=O)C2CC(=O)N(c3ccc(C)cc3)C2)cc1OC (configuration not stated)	none
O=C1NC(c2cccc3ccccc23)Nc2ccccc21 (configuration not stated)	Myeloid diff 2 inconclusive (no result: T cell HTS)
Cc1ccc(OCCn2cnc3cc([N+](=O)[O-])ccc3c2=O)cc1	none
N#CCC(=O)Nc1ccc(C(=O)NNC(=S)NC2CCCCC2)cc1	Vif imaging 124.2
CCc1cccc2cc3c(N)c(C(=O)Nc4ccc(S(=O)(=O)N5CCCC5)cc4)sc3nc12	Vif imaging 68, Myeloid diff 2 active (no result: Casp6 inh)
CCN(CC)CCCNc1nc2cc(OC)c(OC)cc2c2nc(-c3ccccc3)nn12	none (no result: Casp6 inh)
O=C(COC(=O)c1ccc([N+](=O)[O-])o1)Nc1ccc(F)cc1	Casp6 inh 55
COc1ccc(Cn2c(=O)oc3ccccc32)cc1OC	none (no result: T cell HTS)
COc1cc(C(=O)Nc2sc3c(c2C(=O)O)CCC(C)C3)cc(OC)c1OC (configuration not stated)	Vif imaging 122.3
COc1ccccc1/C=C1/SC(=S)N(CCC(=O)Nc2cccnc2)C1=O	none
Cc1nnc(NC(=O)CSc2nnc(NC(=O)C(C)(C)C)s2)s1	Vif imaging 75.4
O=C(O)/C(=C\c1ccco1)NC(=O)c1cccc2ccccc12	Casp6 inh 41
CC=Cc1ccc2n(c1=O)C[C@@H]1[C@@H](CO)[C@H](C(=O)NCCC)[C@H]2N1C(=O)C1CCCC1 (mixture of isomers)	none (no result: Vif imaging, Myeloid diff 2, T cell HTS)
Cc1csc(NC(=O)Cc2ccccc2Cl)n1	none
N#CC1CC(c2ccc([N+](=O)[O-])cc2)=NN1c1ccc([N+](=O)[O-])cc1 (configuration not stated)	Vif imaging 89.0, Myeloid diff 2 active
CC(C)(C)NC(=O)C(c1ccncc1)N(C(=O)Cn1nnc(-c2ccc(F)cc2)n1)c1ccccc1F (configuration not stated)	Vif imaging 60.5 (no result: T cell HTS)
O=C(N[C@H]1C/C=C\C[C@@H](CC(=O)N(CCO)Cc2ccccc2)C(=O)NC[C@H](c2ccccc2)OC1=O)OCC1c2ccccc2-c2ccccc21	Myeloid diff 2 active
Cc1ccccc1N1C(N)=NC(N)=NC1(C)C	Myeloid diff 2 active (no result: Casp6 inh)
NC(=O)c1c(NC(=O)c2cccnc2Cl)sc2c1CCCC2	T cell HTS 0.0 (no result: Casp6 inh)
CC(=O)OCC1=C(C(=O)O)N2C(=O)C(NC(=O)c3ccc(COc4ccc(Cl)cc4)o3)C2SC1 (configuration not stated)	Casp6 inh 59.8
COc1cccc(-c2ccc([C@H]3[C@@H](CO)N4CCCCN(Cc5cncnc5)C[C@H]34)cc2)c1	none (no result: Vif imaging, Myeloid diff 2, T cell HTS)
Nc1ccc2nc(-c3cccc(-c4nc5ccc(N)cc5[nH]4)n3)[nH]c2c1	Myeloid diff 2 active
COc1ccc(NC(=O)CSc2nc(C3CC3)nc3ccccc23)cc1	Myeloid diff 2 active
CC1=NN(c2ccc(Cl)c(C(=O)O)c2)C(=O)C1	Casp6 inh 81.8
O=C(NC1Cc2ccccc2C1)[C@H]1[C@H](CO)[C@H]2Cn3c(ccc(-c4ccccc4)c3=O)[C@@H]1N2	none (no result: Vif imaging, Myeloid diff 2, T cell HTS)
O=C(CCN1C(=O)/C(=C/c2ccco2)SC1=S)Nc1ccc(C(=O)O)c(O)c1	Casp6 inh 73.6
CC(=O)OCC1=C(C(=O)O)N2C(=O)C(NC(=O)COc3ccc(F)cc3)C2SC1 (configuration not stated)	none (no result: T cell HTS)
CC(=O)c1ccc(OCC(=O)NC2CCCN(Cc3ccccc3F)C2)cc1 (configuration not stated)	Myeloid diff 2 active (no result: T cell HTS)
O=C(C[C@H]1CC[C@@H]2[C@H](COC[C@H](O)CN2Cc2ccc(F)cc2)O1)NCc1ccncn1	none (no result: Vif imaging, Myeloid diff 2, T cell HTS)
COc1ccc(CCNC(=O)C2CCN(S(=O)(=O)c3ccc4nc5c(c(C(=O)O)c4c3)CCCC5)CC2)cc1OC	none
O=C(COC(=O)/C=C/c1ccc(S(=O)(=O)N2CCOCC2)cc1)Nc1ccccc1F	none
